In general, solubility refers to how much of the substance goes into solution per volume. In general, AUC refers to the area under the concentration-time curve, a measure of exposure. The term IC50 denotes the point on the concentration scale where inhibition reaches its midpoint. As usually defined, the bioavailability is the share of a dose that reaches the circulation, judged against a reference dose that is usually intravenous. Usually clearance stands for the rate of elimination divided by the concentration.

Structures are written as SMILES. Converted amounts (≈) assume the structure as drawn.

The nature of data set [1]: Solubility at pH 5.0. The class given is physicochemical. The following applies: buffer.
Data set [2] can be described thus: AUC in rat at 2 mg/kg, po. The class given is ADME, organism-based. Further details: dose 2 mg/kg, route oral. The following applies: plasma.
Data set [3] is described as follows: Plasma concentration in cynomolgus monkey at 10 mg/kg, po after 2 hrs. The format is ADME, organism-based, Macaca fascicularis. Further details: dose 10 mg/kg, route oral. The gist of the method:
(§1)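 Cynomolgus monkeys were given single oral doses of 0.4, 2 or 10 mg/kg in 1% methylcellulose plus 1% Tween 80 in sterile water, with 3 animals per dose group and a vehicle group of 4. Plasma and mesenteric fat were collected 2 h post-dose. Compound level in each matrix was measured by LC/MS/MS.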

A short description of data set [4]: Drug level in mesenteric fat tissue of cynomolgus monkey at 0.4 mg/kg, po after 2 hrs. Further details: dose 0.4 mg/kg, route oral. The class given is ADME, organism-based, Macaca fascicularis, Adipose tissue. Conditions: read-out: Drug uptake. The gist of the method: as §1
Data set [5] is described as follows: Plasma concentration in cynomolgus monkey at 2 mg/kg, po after 2 hrs. The format is ADME, organism-based, Macaca fascicularis. Further details: dose 2 mg/kg, route oral. The essentials:
as §1

Data set [6] in a line: Drug level in mesenteric fat tissue of cynomolgus monkey at 2 mg/kg, po after 2 hrs. Further details: dose 2 mg/kg, route oral. Conditions: read-out: Drug uptake. The class given is ADME, organism-based, Macaca fascicularis, Adipose tissue. The essentials: as §1
A short description of data set [7]: Plasma concentration in cynomolgus monkey at 0.4 mg/kg, po after 2 hrs. Further details: dose 0.4 mg/kg, route oral. The format is ADME, organism-based, Macaca fascicularis. The gist of the method:
as §1

A short description of data set [8]: Drug level in mesenteric fat tissue of cynomolgus monkey at 10 mg/kg, po after 2 hrs. The class given is ADME, organism-based, Macaca fascicularis, Adipose tissue. Further details: dose 10 mg/kg, route oral. Conditions: read-out: Drug uptake. The essentials: as §1
Data set [9] can be described thus: Metabolic stability in rat liver S9 fraction assessed as compound remaining after 60 mins. The format is ADME, subcellular. The following applies: read-out: Activity.
The target of another data set is Cytochrome P450 3A4 (Homo sapiens, UniProt P08684).
Sequence of Cytochrome P450 3A4 (P08684 whole entry): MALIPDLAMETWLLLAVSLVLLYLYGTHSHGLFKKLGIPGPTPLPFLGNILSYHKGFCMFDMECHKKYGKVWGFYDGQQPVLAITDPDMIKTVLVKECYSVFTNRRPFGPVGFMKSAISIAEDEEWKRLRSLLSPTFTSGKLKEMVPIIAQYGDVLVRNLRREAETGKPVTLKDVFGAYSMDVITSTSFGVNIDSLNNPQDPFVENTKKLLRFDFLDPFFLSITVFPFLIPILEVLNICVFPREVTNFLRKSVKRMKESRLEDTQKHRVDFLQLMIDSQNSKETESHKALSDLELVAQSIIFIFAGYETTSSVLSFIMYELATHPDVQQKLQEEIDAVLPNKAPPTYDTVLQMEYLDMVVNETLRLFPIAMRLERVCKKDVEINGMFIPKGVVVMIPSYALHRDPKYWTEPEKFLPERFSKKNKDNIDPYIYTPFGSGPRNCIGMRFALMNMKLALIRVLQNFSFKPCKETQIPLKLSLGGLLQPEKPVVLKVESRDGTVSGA
Data set [10] in a line: Oral bioavailability in rat. The format is ADME, organism-based. Conditions: in vivo.
For data set [11], the target named is Voltage-gated inwardly rectifying potassium channel KCNH2 (Homo sapiens, UniProt Q12809).
Sequence of Voltage-gated inwardly rectifying potassium channel KCNH2 (Q12809 whole entry): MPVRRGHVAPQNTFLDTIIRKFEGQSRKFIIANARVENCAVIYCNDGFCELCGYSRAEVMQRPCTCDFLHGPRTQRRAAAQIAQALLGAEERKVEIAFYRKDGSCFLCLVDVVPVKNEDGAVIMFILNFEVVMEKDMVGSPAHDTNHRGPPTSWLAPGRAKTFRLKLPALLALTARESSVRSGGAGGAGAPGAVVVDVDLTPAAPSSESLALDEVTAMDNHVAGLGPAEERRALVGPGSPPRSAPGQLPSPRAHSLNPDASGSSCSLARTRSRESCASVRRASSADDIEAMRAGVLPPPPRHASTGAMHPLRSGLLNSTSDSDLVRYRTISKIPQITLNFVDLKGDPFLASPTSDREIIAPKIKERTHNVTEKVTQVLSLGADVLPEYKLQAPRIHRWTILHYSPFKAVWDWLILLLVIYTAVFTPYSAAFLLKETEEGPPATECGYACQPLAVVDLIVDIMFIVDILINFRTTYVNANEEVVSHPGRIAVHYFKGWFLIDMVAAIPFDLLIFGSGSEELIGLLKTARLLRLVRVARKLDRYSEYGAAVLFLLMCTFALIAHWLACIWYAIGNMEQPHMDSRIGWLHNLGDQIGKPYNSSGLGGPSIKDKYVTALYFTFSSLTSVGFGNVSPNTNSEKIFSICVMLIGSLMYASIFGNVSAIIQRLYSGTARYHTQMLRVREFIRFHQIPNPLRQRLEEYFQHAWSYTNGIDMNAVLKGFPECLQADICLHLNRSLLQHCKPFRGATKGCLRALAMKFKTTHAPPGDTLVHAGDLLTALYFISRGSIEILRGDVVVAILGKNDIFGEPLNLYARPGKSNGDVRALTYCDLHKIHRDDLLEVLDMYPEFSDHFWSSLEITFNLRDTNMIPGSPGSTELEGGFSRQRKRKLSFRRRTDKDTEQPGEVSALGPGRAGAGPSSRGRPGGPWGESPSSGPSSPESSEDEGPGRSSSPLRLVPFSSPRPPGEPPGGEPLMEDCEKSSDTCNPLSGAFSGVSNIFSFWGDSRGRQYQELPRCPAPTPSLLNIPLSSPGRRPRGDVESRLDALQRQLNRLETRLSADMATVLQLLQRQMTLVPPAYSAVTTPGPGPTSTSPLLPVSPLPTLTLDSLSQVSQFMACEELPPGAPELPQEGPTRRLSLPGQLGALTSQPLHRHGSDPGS
Data set [12] in a line: Clearance in rat. The class given is ADME, organism-based. The following applies: in vivo.

`CC(C)(C)c1ccc(S(=O)(=O)N2CCN(c3ccc([N+](=O)[O-])cc3)CC2)cc1` came in with a solubility in data set [1] of 0.5 µg/mL (≈ 1.24 µM). In data set [2], the AUC came to 29.8 ng·h/mL. On to `C[C@@H]1CN(c2ccc([N+](=O)[O-])cc2)CCN1S(=O)(=O)c1ccc(C(C)(C)C)cc1`, for which the solubility in data set [1] was determined as 1.8 µg/mL (≈ 4.31 µM).

Turning to `C[C@@H]1CN(CC2(C(N)=O)CC2)CCN1S(=O)(=O)c1ccc([C@](C)(O)C(F)(F)F)cc1`, the concentration at 2 h in data set [3] was 503 nM; in data set [4], 105 nM; in data set [5], 349 nM; in [6] it was 2780 nM; in data set [7], 29 nM; in [8] it was 40700 nM. In data set [2], this compound registered an AUC of 638 ng·h/mL. In data set [1], `CC(c1ccncc1)N1CCN(S(=O)(=O)c2ccc(C(C)(C)C)cc2)[C@H](C)C1` (stereo not given in full) yielded a solubility of 20.8 µg/mL (≈ 51.8 µM). For the compound `C[C@@H]1CN(CCc2ccncc2)CCN1S(=O)(=O)c1ccc(C(C)(O)C(F)(F)F)cc1` (stereo not given in full), the remaining at 1 h in [9] was found to be 59%.

Turning to `C[C@@H]1CN(Cc2ccnc3ccccc23)CCN1S(=O)(=O)c1ccc(C(C)(C)C)cc1`, the solubility in data set [1] is 1 µg/mL (≈ 2.29 µM). For the compound `C[C@@H]1CN(CCCc2ccncc2)CCN1S(=O)(=O)c1ccc(C(C)(C)C)cc1`, in [1], the solubility worked out at 39 µg/mL (≈ 93.8 µM). Same read-out and setting: for `C[C@@H]1CN(Cc2ccncc2)CCN1S(=O)(=O)c1ccc(C(C)(C)C)cc1` the value was 18.1 µg/mL (≈ 46.7 µM). Regarding `C[C@@H]1CN(CCc2ccccn2)CCN1S(=O)(=O)c1ccc(C(C)(O)C(F)(F)F)cc1` (stereo not given in full), the remaining at 1 h in data set [9] was 28%.

Regarding `C[C@@H]1CN(CC(F)(F)c2cccnc2)CCN1S(=O)(=O)c1ccc(C(C)(O)C(F)(F)F)cc1` (stereo not given in full), the remaining at 1 h in data set [9] is 46%.

For the compound `C[C@@H]1CN(CC2(c3cccnc3)CCC2)CCN1S(=O)(=O)c1ccc(C(C)(O)C(F)(F)F)cc1` (stereo not given in full), the remaining at 1 h in data set [9] stood at 61%.

In the case of `C[C@@H]1CN(CC2(c3ccncc3)CCCC2)CCN1S(=O)(=O)c1ccc(C(C)(O)C(F)(F)F)cc1` (stereo not given in full), the remaining at 1 h in data set [9] was 43%. For the compound `C[C@@H]1CN(CC2(c3ccncc3)CCC2)CCN1S(=O)(=O)c1ccc(C(C)(O)C(F)(F)F)cc1` (stereo not given in full), the remaining at 1 h in [9] stood at 54%. Still for that read-out and setting: for `C[C@@H]1CN(CC2(c3cccnc3)CCCC2)CCN1S(=O)(=O)c1ccc(C(C)(O)C(F)(F)F)cc1` (stereo not given in full) the value was 60%.

For the compound `C[C@@H]1CN(CC(F)(F)c2ccncc2)CCN1S(=O)(=O)c1ccc(C(C)(O)C(F)(F)F)cc1` (stereo not given in full), the remaining at 1 h in data set [9] stood at 40%.

On to `C[C@@H]1CN(CCc2ccncc2)CCN1S(=O)(=O)c1ccc(C(C)(C)C)cc1`, for which, in data set [1], the concentration in solution (solubility) was 21.8 µg/mL (≈ 54.3 µM). Turning to `C[C@@H]1CN(CC2(c3cccnc3)CC2)CCN1S(=O)(=O)c1ccc(C(C)(O)C(F)(F)F)cc1` (stereo not given in full), the remaining at 1 h in data set [9] came to 50%.

Regarding `C[C@@H]1CN(CC2(c3ccncc3)CC2)CCN1S(=O)(=O)c1ccc(C(C)(O)C(F)(F)F)cc1` (stereo not given in full), the remaining at 1 h in data set [9] came to 80%. Further, the IC50 came to 1.7 µM against Cytochrome P450 3A4 and 0.44 µM in data set [11]. In data set [10], this compound gave a bioavailability of 60%. In data set [12], this compound gave a clearance of 35 mL/min/kg. For the compound `C[C@@H]1CN(CCc2cccnc2)CCN1S(=O)(=O)c1ccc(C(C)(O)C(F)(F)F)cc1` (stereo not given in full), the remaining at 1 h in [9] was found to be 67%.

The record behind these values is ChEMBL document CHEMBL1152875, “Synthesis and optimization of arylsulfonylpiperazines as a novel class of inhibitors of 11 beta-hydroxysteroid dehydrogenase type 1 (11 beta-HSD1)” (Bioorg Med Chem Lett, 2009).
